Columns and labels:
[1] = test system: TMV; experiment: TMV–TBPT25-FITC ELISA; type: binding, Tobacco mosaic virus; conditions: varying TMV coated on plates; Figure S5
[2] = test system: BSA; experiment: Off-target binding to blocking agent BSA; design: species or system bovine
[3] = test system: TMV; experiment: ELISA with biotinylated peptide on streptavidin plates; type: binding, Tobacco mosaic virus; conditions: CPMV-specific vs TMV-specific biotinylated peptide, Figure S3
In short: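 0.1 µg biotinylated peptide was bound to streptavidin-coated plates for 1 h at RT; control wells received 5% BSA without peptide. Plates were blocked with 5% BSA, then 10 µg TMV was added for 1 h. Detection used rabbit anti-TMV polyclonal (1:1000, 1 h), then HRP goat anti-rabbit (1:10,000, 1 h), then TMB for 5–10 min. Reactions were stopped with 2 M H₂SO₄ and read at 450 nm.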

[4] = test system: CPMV; experiment: Cross-reactivity ELISA, CPMV; type: binding, cowpea mosaic virus; conditions: conclusion
In short: (§1)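 Wells coated with 10 µg virus or VLP in 0.1 M bicarbonate, pH 8.6, overnight at 4 °C, then blocked with 5% BSA for 1 h at RT. 10^9 pfu phage in 5% BSA were added for 1 h, followed by 0.5% TBST washes. Detection used HRP anti-M13 (1:500, 1 h) and TMB for 10 min in the dark, read at 370 nm. Controls were empty M13KE phage and BSA-coated wells.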

[5] = test system: TMGMV; experiment: Cross-reactivity ELISA, TMGMV; type: binding, tobacco mild green mosaic virus; conditions: conclusion
In short: as §1

[6] = target: T1, tobacco mild green mosaic virus particles (tobacco mild green mosaic virus, UniProt P03579 1-159); experiment: ELISA
T1 sequence: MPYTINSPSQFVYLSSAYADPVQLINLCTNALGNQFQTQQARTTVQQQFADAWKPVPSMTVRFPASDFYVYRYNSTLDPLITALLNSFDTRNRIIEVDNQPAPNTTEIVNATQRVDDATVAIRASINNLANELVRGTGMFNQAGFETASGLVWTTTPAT

H2N-GHRCRGGVCYKKKGGGSK/FITC/-CO2H [TBPT25-FITC]
concentration dependence of binding [1]: the more TMV coated onto the plates, the higher signal

H-GHRCRGGVCYKK-OH (cysteine pairing not given here) [TBPT25]
off-target binding to BSA [2]: Some off-target binding
TMV binding, random peptide comparison [3]: TMV binding to the TMV-specific TBPT25 was confirmed
off-target binding to CPMV [4]: Some off-target binding
off-target binding to TMGMV [5]: Some off-target binding

GHRCRGGVCYKK (designed binder) [monoclonal phage T25 (M13 phage displaying [residues removed])]
fold less binding than to TMV [6]: 1.2 fold
